Results gathered from unrelated publications.
Cell line: SK-MEL-5
Read-out: cell growth or viability

SMILES	method	time	measurement	result
COc1cc(-c2ccc(-c3ccc(C(=N)N)nc3)s2)cc(OC)c1OC	SRB	–	GI50	1670 nM
Cc1ncsc1-c1ccc(CNC(=O)[C@@H]2C[C@H](O)CN2C(=O)[C@@H](NC(=O)C2(F)CC2)C(C)(C)C)c(OCCc2ccc(CN3CCN(c4cc(-c5ccccc5O)nnc4N)CC3)cc2)c1	ATP luminescence	7 days	IC50	540 nM
COc1ccc(C(=O)/C=C/c2cccnc2)cc1S(N)(=O)=O	SRB	48 h	GI50	14800 nM
O=C1NC(=NCc2cccs2)S/C1=C\c1ccc2ncccc2c1	–	–	IC50	> 10000 nM
COc1ccc(-c2ccc(-c3ccc(C(=N)N)nc3)s2)cc1	SRB	–	GI50	1790 nM
COc1ccccc1/C=C/C(=O)c1ccc(OC)c(S(N)(=O)=O)c1	SRB	48 h	GI50	3900 nM
COc1cccc(Oc2ccccc2NC(=O)CNC(=O)c2cccc3ccccc23)c1	SRB	48 h	GI50	219 nM
O=C1NCCc2[nH]c(-c3ccncc3)cc21	–	–	IC50	> 10000 nM
